Assay results gathered from unrelated publications.
Protocols differ between the studies behind these lines.
Observed: metabolic stability
Medium: liver microsomes

| SMILES | system | setting | microsomal CLint [µL/min/mg] |
| --- | --- | --- | --- |
| N#Cc1ccc(C[C@H](Nc2nnc(-c3ccc(F)cc3)s2)C(=O)N2CCc3ccccc32)cc1 | rat | 10 µM, pH 7.4 | 35.9 |
| COCC(=O)N1CCC[C@H](C(=O)NCc2nc(-c3ccc(OC)cc3)cs2)C1 | male Sprague-Dawley rat | 0.5 µM | 39 |
| CCOc1c([C@H](C)n2nc(C)c3c(N)ncnc32)cc(Cl)c(F)c1[C@@H]1CNC(=O)C1 | rat | 0.5 µM, pH 7.4 | 2.4 |
| O=C(NCc1nc(-c2ccccc2)cs1)[C@H]1CCCN(C(=O)COCC(F)F)C1 | male Sprague-Dawley rat | 0.5 µM | 85 |
| Cc1[nH]c(C)c(S(=O)(=O)Nc2ccc(C(F)(F)F)c(Cl)c2)c1C(=O)N(C)C | rat | – | 122 |
| N#Cc1ccc(C[C@H](Nc2c(Nc3ccc(Br)cc3)c(=O)c2=O)C(=O)N2CCc3ccccc32)cc1 | rat | 10 µM, pH 7.4 | 18.1 |
| COCC(=O)N1CCC[C@H](C(=O)NCc2nc(-c3ccc(C)nc3)cs2)C1 | male Sprague-Dawley rat | 0.5 µM | 6.3 |
| CONC(=O)c1cccc2c1cc(C)n2-c1nc2c(c(NCc3ccccc3)n1)CCCN2 | rat | 1 µM, pH 7.4 | 413 |
| O=C1c2ccccc2C(=O)N1CCCN1CCN(C(c2ccc(F)cc2)c2ccc(F)cc2)CC1 | rat | 100 ng/mL | 101 |
| COc1ccc(Cn2cc(CO[C@@H]3O[C@H]4[C@H](OC[C@H]4O)[C@H]3O)nn2)cc1 | rat | – | < 14.4 |
| N#Cc1ccc(C[C@H](Nc2nnc(-c3ccc(Br)cc3)o2)C(=O)N2CCc3ccccc32)cc1 | rat | 10 µM, pH 7.4 | 25.7 |
| COCC(=O)N1CCC[C@H](C(=O)NCc2nc(-c3ccc(-c4ccccc4)cc3)cs2)C1 | male Sprague-Dawley rat | 0.5 µM | 194 |
| Cc1cccc(-c2nnc(N[C@@H](Cc3ccc(C#N)cc3)C(=O)N3CCc4ccccc43)o2)c1 | rat | 10 µM, pH 7.4 | 38.5 |
| O=C(Nc1ccc(OC(F)(F)Cl)cc1)c1cnc(N2CC[C@@H](O)C2)c(-c2ccn[nH]2)c1 | rat | 1 µM, pH 7.4 | 12.9 |
| N#Cc1ccc(C[C@H](Nc2c(Nc3ccc(F)cc3)c(=O)c2=O)C(=O)N2CCc3ccccc32)cc1 | rat | 10 µM, pH 7.4 | 34.6 |
| Cc1[nH]c(C)c(S(=O)(=O)Nc2ccc(C(F)(F)F)c(Cl)c2Cl)c1C(=O)N1CCC(F)(F)C1 | rat | – | 21.8 |
| CN1CCC[C@H](OCC(=O)N2CCC[C@H](C(=O)NCc3nc(-c4ccc(C(F)(F)F)cc4)cs3)C2)C1 | male Sprague-Dawley rat | 0.5 µM | 33 |
